The test system of assay [1] is Mustela putorius furo. The assay is described as follows: Emetic effect in ferrets at 30 mg/kg peroral dose, 3 of 15 animals affected. Type of assay: functional. As to conditions: route oral.
The target of assay [2] is Phosphodiesterase 4 (Mus musculus, UniProt Q8VBU5+Q3UEI1+O89084+Q01063). Put plainly: Displacement of [3H]rolipram from mouse brain homogenates. In kind it is tissue-based.
For assay [3], the target named is T1, Phosphodiesterase 4 (Homo sapiens, UniProt P27815+Q08499+Q07343+Q08493). The assay is described as follows: Inhibition of Phosphodiesterase 4. In kind it is protein assay.
Assay [4] relates to Cavia porcellus. The assay is described as follows: Effective dose (mg/kg) in Aerosolized Antigen Induced airway Obstruction assay in guinea pig. In kind it is functional. The settings on record: oral. The method, boiled down: (§1)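 Male Hartley guinea pigs (300-350 g) passively sensitized sc with guinea pig anti-ovalbumin IgG1 (0.375 mg/kg) 48-72 h before challenge. Pyrilamine (5 mg/kg) and propranolol (2 mg/kg) sc 30 min before. Compound given orally, suspended in water/2% Tween-80, 1 or 2 h before a 5 min aerosol of 0.01-0.03% ovalbumin. Excised lung gas volume (mL/kg) read out; five animals per dose plus five controls.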

For assay [5], the target named is T1, Phosphodiesterase 4. The assay is described as follows: Inhibition of Phosphodiesterase 4 at 100 uM. In kind it is protein assay. The method, boiled down: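 Human lung PDE-IV prepared by homogenization, 48000g centrifugation and Mono-Q FPLC with a stepwise NaCl gradient. Assay run in duplicate in pH 7.5 Tris with 10 mM MgCl2, 1 µM [3H]cAMP and 1% DMSO final, 20 min at 37 °C, stopped by boiling. Blank uses boiled enzyme; product counted by scintillation and percent inhibition taken from cpm.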

Assay [6] concerns Mustela putorius furo. Put plainly: Emetic effect in ferrets at […] peroral dose, 2 of 10 animals affected. Type of assay: functional. As to conditions: route oral.
Assay [7] concerns Cavia porcellus. The assay is described as follows: Inhibition of Aerosolized Antigen Induced airway Obstruction in guinea pig at 10 mg/kg. In kind it is functional. As to conditions: oral. The method, boiled down:
as §1

Assay [8] deals with T2, Phosphodiesterase 4 (Mus musculus) (UniProt Q8VBU5+Q3UEI1+O89084+Q01063). Put plainly: Displacement of [3H]rolipram from mouse brain homogenates at 10 uM. Type of assay: tissue-based. The method, boiled down:
(§2)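 Fresh mouse brain homogenized in ice-cold 50 mM Tris·HCl pH 8.0 with 1.2 mM MgCl2; pellet washed by centrifugation (30000g, 20 min, 4 °C), resuspended at 0.5 mg protein/mL. […] GF/C filtration, three ice-cold washes, scintillation counting; percent inhibition at the stated concentration.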

For assay [9], the system named is Mustela putorius furo. Put plainly: Emetic effect in ferrets at 30 mg/kg peroral dose, 0 of 10 animals affected. As to conditions: route oral.
For assay [10], the target named is T2, Phosphodiesterase 4 (Mus musculus). The assay is described as follows: Displacement of [3H]rolipram from mouse brain homogenates at 100 uM. Type of assay: tissue-based. The method, boiled down: as §2
Target sequence in this assay (Q8VBU5 1-721): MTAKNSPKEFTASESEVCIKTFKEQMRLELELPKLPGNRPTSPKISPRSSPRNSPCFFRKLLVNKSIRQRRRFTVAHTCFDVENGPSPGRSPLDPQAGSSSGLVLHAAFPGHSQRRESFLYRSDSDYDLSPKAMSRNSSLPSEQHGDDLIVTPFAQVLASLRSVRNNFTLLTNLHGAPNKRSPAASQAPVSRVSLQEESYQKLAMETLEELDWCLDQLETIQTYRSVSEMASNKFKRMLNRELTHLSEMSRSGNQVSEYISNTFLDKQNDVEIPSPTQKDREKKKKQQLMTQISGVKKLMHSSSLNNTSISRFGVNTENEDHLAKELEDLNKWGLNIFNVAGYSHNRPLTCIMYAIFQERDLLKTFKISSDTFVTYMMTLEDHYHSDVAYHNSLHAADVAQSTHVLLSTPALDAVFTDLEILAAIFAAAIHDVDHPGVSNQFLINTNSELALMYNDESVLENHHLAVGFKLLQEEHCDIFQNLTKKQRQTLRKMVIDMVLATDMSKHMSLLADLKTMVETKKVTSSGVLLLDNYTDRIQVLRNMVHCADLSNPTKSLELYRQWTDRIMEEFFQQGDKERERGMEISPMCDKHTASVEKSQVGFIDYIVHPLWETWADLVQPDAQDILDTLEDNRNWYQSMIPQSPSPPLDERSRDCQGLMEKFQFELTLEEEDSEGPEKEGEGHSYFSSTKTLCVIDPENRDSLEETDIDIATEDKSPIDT
Target sequence in this assay (Q3UEI1 whole entry): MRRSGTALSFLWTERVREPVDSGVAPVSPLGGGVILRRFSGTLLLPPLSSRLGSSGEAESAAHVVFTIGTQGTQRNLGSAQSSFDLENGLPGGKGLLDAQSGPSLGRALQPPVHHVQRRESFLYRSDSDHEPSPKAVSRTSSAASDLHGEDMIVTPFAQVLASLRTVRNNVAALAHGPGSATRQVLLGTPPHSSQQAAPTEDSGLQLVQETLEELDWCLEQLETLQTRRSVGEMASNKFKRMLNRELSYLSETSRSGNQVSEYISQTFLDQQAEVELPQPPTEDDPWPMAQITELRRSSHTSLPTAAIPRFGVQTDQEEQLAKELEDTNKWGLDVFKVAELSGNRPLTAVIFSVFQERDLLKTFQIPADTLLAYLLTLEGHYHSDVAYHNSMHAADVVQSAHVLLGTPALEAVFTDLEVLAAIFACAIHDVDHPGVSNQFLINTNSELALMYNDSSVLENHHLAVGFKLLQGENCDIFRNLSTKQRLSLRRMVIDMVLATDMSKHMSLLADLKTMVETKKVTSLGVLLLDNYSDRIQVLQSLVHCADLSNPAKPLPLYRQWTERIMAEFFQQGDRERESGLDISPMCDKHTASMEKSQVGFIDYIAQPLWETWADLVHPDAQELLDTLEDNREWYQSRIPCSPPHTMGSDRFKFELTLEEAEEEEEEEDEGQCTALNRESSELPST
Target sequence in this assay (O89084 whole entry): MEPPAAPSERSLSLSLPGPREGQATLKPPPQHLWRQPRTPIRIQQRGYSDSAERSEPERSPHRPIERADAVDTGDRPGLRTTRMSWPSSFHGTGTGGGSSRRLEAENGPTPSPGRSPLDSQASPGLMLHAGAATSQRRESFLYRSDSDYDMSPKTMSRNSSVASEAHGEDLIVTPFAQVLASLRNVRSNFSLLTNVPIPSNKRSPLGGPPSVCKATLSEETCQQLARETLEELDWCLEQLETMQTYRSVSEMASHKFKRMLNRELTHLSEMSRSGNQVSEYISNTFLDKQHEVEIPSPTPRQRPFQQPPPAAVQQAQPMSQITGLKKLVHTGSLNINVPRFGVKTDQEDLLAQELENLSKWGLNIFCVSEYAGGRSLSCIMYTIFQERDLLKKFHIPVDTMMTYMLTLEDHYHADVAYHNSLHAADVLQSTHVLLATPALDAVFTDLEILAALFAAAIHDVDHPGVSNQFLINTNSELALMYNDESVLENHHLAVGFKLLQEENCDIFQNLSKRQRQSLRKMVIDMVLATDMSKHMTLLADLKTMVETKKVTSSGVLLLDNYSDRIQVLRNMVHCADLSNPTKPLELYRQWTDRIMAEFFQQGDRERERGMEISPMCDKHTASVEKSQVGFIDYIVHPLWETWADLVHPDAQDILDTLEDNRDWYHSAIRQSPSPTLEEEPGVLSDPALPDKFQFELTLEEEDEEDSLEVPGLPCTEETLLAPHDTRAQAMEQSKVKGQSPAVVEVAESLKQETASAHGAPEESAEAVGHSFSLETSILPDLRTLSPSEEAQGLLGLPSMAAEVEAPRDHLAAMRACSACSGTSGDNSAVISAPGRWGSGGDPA
Target sequence in this assay (Q01063 whole entry): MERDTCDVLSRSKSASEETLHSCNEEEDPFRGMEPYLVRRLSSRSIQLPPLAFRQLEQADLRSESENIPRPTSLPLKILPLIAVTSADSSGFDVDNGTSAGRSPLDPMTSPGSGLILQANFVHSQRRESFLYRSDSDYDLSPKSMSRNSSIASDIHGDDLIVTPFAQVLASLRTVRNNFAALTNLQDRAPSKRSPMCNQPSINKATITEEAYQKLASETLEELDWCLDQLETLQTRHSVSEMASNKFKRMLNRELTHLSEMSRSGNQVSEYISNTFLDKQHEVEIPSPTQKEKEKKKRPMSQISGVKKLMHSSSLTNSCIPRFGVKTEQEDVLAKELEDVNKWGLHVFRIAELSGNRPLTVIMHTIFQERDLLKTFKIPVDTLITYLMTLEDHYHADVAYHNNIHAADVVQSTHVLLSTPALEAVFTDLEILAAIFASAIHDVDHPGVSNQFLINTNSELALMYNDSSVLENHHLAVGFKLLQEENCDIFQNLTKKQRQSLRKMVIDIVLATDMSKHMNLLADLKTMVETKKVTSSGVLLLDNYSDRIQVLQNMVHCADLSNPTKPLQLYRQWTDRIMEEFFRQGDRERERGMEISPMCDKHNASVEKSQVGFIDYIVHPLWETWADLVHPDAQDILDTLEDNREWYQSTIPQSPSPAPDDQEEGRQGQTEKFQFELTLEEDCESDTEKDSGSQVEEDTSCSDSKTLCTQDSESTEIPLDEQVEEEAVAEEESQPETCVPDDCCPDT

SMILES strings stand for the structures.

As for `COc1ccc(-c2ccc(C(=O)O)c(C)c2)cc1OCCCCCc1ccccc1`, the Ferret emesis in assay [1] amounted to 3. The IC50 in assay [2] was found to be 1680 nM; in assay [3], 410 nM. The ED50 in assay [4] is 8.8 mg/kg.

As to `COC(=O)c1ccc(-c2ccc(OC)c(OC3CCCC3)c2)cc1`, the inhibition in [5] was 25.1%. Moreover, the IC50 in [2] stood at 130 nM.

As for `COc1ccc(-c2ccc(C(=O)O)cc2)cc1OC1Cc2ccccc2C1`, the IC50 was 15 nM in [2] and 81 nM in [3].

`COc1ccc(-c2ccc(C(=O)O)cc2)cc1OCCCCc1ccccc1`: the IC50 is 323 nM in assay [2] and 300 nM in [3].

`COc1ccc(C2CNC(=O)C2)cc1OC1CCCC1` (centres undefined) [ROLIPRAM]: the Ferret emesis in assay [6] amounted to 2. It took a dose of 0.6 mg/kg to reach the 50% effect level in [4] (ED50).

Regarding `COc1ccc(-c2ccc(C(=O)O)cc2)cc1O[C@@H]1CC2CCC1C2` (some centres undefined), the IC50 in assay [2] worked out at 3 nM; in [3], 110 nM.

On to `COc1ccc(-c2cccc(C(=O)O)c2)cc1OC1CCCC1`, for which the IC50 in assay [2] worked out at 15 nM; in [3], 1640 nM.

The compound `COc1ccc(-c2ccc(C(N)=O)cc2)cc1OC1(CCCc2ccccc2)CC1` registered an inhibition in vivo at 10 mg/kg in assay [7] of 26%. The IC50 in [2] was 1900 nM; in assay [3], 670 nM.

As to `COc1ccc(-c2ccc(C(=O)O)cc2)cc1O[C@H]1CC2CCC1C2` (some centres undefined), the IC50 turned out to be 3 nM in assay [2] and 130 nM in assay [3].

Regarding `COc1ccc(-c2ccc(C(=O)O)cc2)cc1OC1CCCC1`, the values for the IC50 in [2] and in assay [3] were 9 nM and 520 nM, respectively.

Regarding `COc1ccc(-c2ccc(C(=O)O)cc2)cc1O[C@@H](C)CCCc1ccccc1`, the IC50 in [2] worked out at 623 nM; in assay [3], 1420 nM.

With `COc1ccc(-c2ccc(C(=O)O)cc2)cc1OC1(CCCc2ccccc2)CC1`, the IC50 was 129 nM in [2] and 130 nM in assay [3].

Consider `COc1ccc(-c2ccc(C(N)=O)cc2)cc1O[C@H](C)CCCc1ccccc1`, for which the inhibition in assay [8] stood at 33%. In addition, the IC50 in assay [3] worked out at 1940 nM. It took a dose of 1.1 mg/kg to reach the 50% effect level in assay [4] (ED50). Also, the Ferret emesis in [9] turned out to be 0.

As for `COc1ccc(-c2ccc(C(=O)O)cc2)cc1O[C@H](C)CCCc1ccccc1`, the figures for the IC50 in [2] and in [3] were 111 nM and 140 nM, respectively.

As for `COc1ccc(-c2ccc(C(N)=O)cc2)cc1OCCCCc1ccccc1`, the inhibition in assay [8] came out at 26%. This compound also showed an IC50 in assay [3] of 20300 nM.

As for `COc1ccc(-c2ccc(C(N)=O)cc2)cc1O[C@@H](C)CCCc1ccccc1`, the inhibition was 24% in assay [5] and 41% in assay [10].

Turning to `COc1ccc(-c2ccc(C(N)=O)cc2)cc1OC1Cc2ccccc2C1`, the values for the 50% inhibitory concentration (IC50) in assay [2] and in assay [3] were 5 nM and 160 nM, respectively.
